These results are taken from ChEMBL document CHEMBL6177937, “Design, synthesis, and biological evaluation of novel thiazole derivatives as PI3K/mTOR dual inhibitors” (RSC Med Chem, 2024).

Common to all, as to type: functional
The test system of assay [1] is HL-60. The assay can be described thus: Cell cycle arrest in human HL-60 cells assessed as decrease in accumulation of cells at G2/M-phase at 2.29 uM measured after 24 hrs by propidium iodide staining based flow cytometry relative to control. Also noted: scale not given: the % may be the effect or the level left. A general note: A flow cytometer gives signals particle by particle.

For assay [2], the system named is HL-60. Description: Cell cycle arrest in human HL-60 cells assessed as decrease in accumulation of cells at S-phase at 2.29 uM measured after 24 hrs by propidium iodide staining based flow cytometry relative to control. More on the design: scale not given: the % may be the effect or the level left.
Assay [3] deals with HL-60. The assay can be described thus: Cell cycle arrest in human HL-60 cells assessed as increase in accumulation of cells at G0/G1-phase at 2.29 uM measured after 24 hrs by propidium iodide staining based flow cytometry relative to control.
For assay [4], the system named is HL-60. The assay can be described thus: Cell cycle arrest in human HL-60 cells assessed as increase in accumulation of cells at G0/G1-phase at 2.32 uM measured after 24 hrs by propidium iodide staining based flow cytometry relative to control.
Another assay has as its system SR. The assay can be described thus: Growth inhibition of human SR cells measured after 48 hrs by SRB assay. In short, it runs like this:
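NCI 60-line SRB screen: cells seeded […], grown 24 h at 37°C, 5% CO2, then exposed 48 h to five concentrations (10-fold or ½-log dilutions from DMSO stock). Adherent cells fixed with cold TCA (final 10%), suspension cells with 80% TCA (final 16%); SRB stained, read at 515 nm. GI50 from time-zero, control and treated absorbances.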

For assay [5], the system named is HL-60. The assay can be described thus: Cell cycle arrest in human HL-60 cells assessed as decrease in accumulation of cells at G2/M-phase at 2.32 uM measured after 24 hrs by propidium iodide staining based flow cytometry relative to control. More on the design: scale not given: the % may be the effect or the level left.

A value given as a limit tells only on which side of the number the result lay.

Broadly, the GI50 is the concentration at which growth is held to half of that of the control. For orientation: TGI means the concentration giving total growth inhibition.

On to `O=[N+]([O-])c1cc(/C=N/Nc2nc(-c3ccc(Cl)cc3)cs2)ccc1Cl`, for which the Activity is 12.8% in the assay on HL-60 [1] and 7.3% in the assay with HL-60 [2]. In the assay with HL-60 [3], the “fold change (FC)” value was determined as 1.13.
`CCOc1cc(/C=N/Nc2nc(-c3cccc([N+](=O)[O-])c3)cs2)ccc1O`: the “fold change (FC)” value with HL-60 [4] amounted to 1.28. Moreover, in the assay with SR, the GI50 was determined as 3.07 µM and the TGI was over 100 µM. Also, the CC50 with SR (read-out: LC50 (the source's name)) is over 100 µM. Also, in the assay with HL-60 [5], the Activity is listed as 63.5%.
